For data set [1], the system named is RAW264.7. Nature of the data set: Antiinflammatory activity against LPS-stimulated mouse RAW264.7 cells assessed as inhibition of IL1-beta production at 0.5 to 50 ug/ml pretreated for 4 hrs followed by challenge with 1 ug/mL LPS for 48 hrs by ELISA relative to control. Type of data set: functional, cell-based. Background: In an ELISA, binding on a coated surface is turned into a signal by an enzyme label.

Data set [2] concerns RAW264.7. The data set can be described thus: Antiinflammatory activity against LPS-stimulated mouse RAW264.7 cells assessed as inhibition of nitric oxide production at 0.5 to 50 ug/ml pretreated for 4 hrs followed by challenge with 1 ug/mL LPS for 24 hrs by Griess reaction method relative to control. (In general: The Griess reaction detects nitrite, a stable product of nitric oxide.)

The subject of data set [3] is HEK293. The data set can be described thus: Antiinflammatory activity against LPS-stimulated NF-kappaB activated human HEK293 cells at 100 ug/ml pretreated for 4 hrs followed by challenge with LPS for 48 hrs by luciferase assay. Type of data set: functional, cell-based. The method in brief: (§1)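 NF-κB reporter 293 cells grown in DMEM with 10% FBS, penicillin 100 U/mL and streptomycin 100 μg/mL. Compounds tested at 12.5, 25, 50, 100 and 200 μg/mL, added 4 h before stimulation with 1 μg/mL LPS for 48 h. Cells then washed twice in PBS (pH 7.4) and lysed in passive lysis buffer, and luciferase activity read.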

Data set [4] relates to HEK293. Nature of the data set: Antiinflammatory activity against LPS-stimulated NF-kappaB activated human HEK293 cells at 12.5 ug/ml pretreated for 4 hrs followed by challenge with LPS for 48 hrs by luciferase assay. Type of data set: functional, cell-based. The method in brief:
as §1

In data set [5] the test system is HEK293. Nature of the data set: Antiinflammatory activity against LPS-stimulated NF-kappaB activated human HEK293 cells at 200 ug/ml pretreated for 4 hrs followed by challenge with LPS for 48 hrs by luciferase assay. It is filed as functional, cell-based. The method in brief: as §1
The subject of data set [6] is RAW264.7. The data set can be described thus: Antiinflammatory activity against LPS-stimulated mouse RAW264.7 cells assessed as inhibition of TNFalpha production at 0.5 to 50 ug/ml pretreated for 4 hrs followed by challenge with 1 ug/mL LPS for 48 hrs by ELISA relative to control. It is filed as functional, cell-based.
Data set [7] relates to RAW264.7. The data set can be described thus: Antiinflammatory activity against LPS-stimulated mouse RAW264.7 cells assessed as inhibition of IL-10 production at 0.5 to 50 ug/ml pretreated for 4 hrs followed by challenge with 1 ug/mL LPS for 48 hrs by ELISA relative to control. Type of data set: functional, cell-based.
The test system of data set [8] is HEK293. The data set can be described thus: Antiinflammatory activity against LPS-stimulated NF-kappaB activated human HEK293 cells at 50 ug/ml pretreated for 4 hrs followed by challenge with LPS for 48 hrs by luciferase assay. Type of data set: functional, cell-based. The method in brief:
as §1

For data set [9], the system named is RAW264.7. Nature of the data set: Antiinflammatory activity against LPS-stimulated mouse RAW264.7 cells assessed as inhibition of IL-6 production at 0.5 to 50 ug/ml pretreated for 4 hrs followed by challenge with 1 ug/mL LPS for 48 hrs by ELISA relative to control. It is filed as functional, cell-based.
In data set [10] the test system is RAW264.7. The data set can be described thus: Cytotoxicity against LPS-stimulated mouse RAW264.7 cells assessed as cell viability upto 50 ug/mL for 4 hrs by MTT assay in presence of 0.01 to 1 ug/mL LPS measured after 24 hrs. It is filed as cell-based. The procedure, abridged:
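Viability of RAW 264.7 cells measured by MTT colorimetric assay after 24 h incubation with compounds. Compounds were tested up to 50 μg/mL alongside LPS at 0.01, 0.1 or 1 μg/mL, and at 100 μg/mL with 10 μg/mL LPS.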

In data set [11] the test system is HEK293. The data set can be described thus: Antiinflammatory activity against LPS-stimulated NF-kappaB activated human HEK293 cells at 25 ug/ml pretreated for 4 hrs followed by challenge with LPS for 48 hrs by luciferase assay. It is filed as functional, cell-based. The method in brief: as §1
For data set [12], the system named is RAW264.7. The data set can be described thus: Cytotoxicity against LPS-stimulated mouse RAW264.7 cells assessed as decrease in cell viability upto 100 ug/mL for 4 hrs by MTT assay in presence of 10 ug/mL LPS measured after 24 hrs.

The source made the active and inactive calls. No cut-off for these calls is given here.

Here are results for five molecules from ChEMBL document CHEMBL1773051, “Anti-inflammatory triterpenes from the leaves of Rosa laevigata” (J Nat Prod, 2011).

`CC(=O)[C@H](C)CCC1=CC2=CC[C@@H]3[C@@]4(C)C[C@@H](O)[C@H](O)[C@@](C)(CO)[C@@H]4CC[C@@]3(C)[C@]2(C)CC1`: the inhibition entry in the data set on RAW264.7 [1], in the data set on RAW264.7 [2], with RAW264.7 [6], in the data set on RAW264.7 [7] and with RAW264.7 [9] was “Active” throughout. Moreover, the outcome with HEK293 [3], in the data set on HEK293 [4], in the data set with HEK293 [5], in the data set with HEK293 [8] and in the data set on HEK293 [11] was Active. For the same molecule, the results for the Activity result with RAW264.7 [10] and in the data set on RAW264.7 [12] were “Non-toxic” and “Toxic”, respectively.
Regarding `CC1(C)CC[C@]2(C(=O)O)CC[C@]3(C)C(=C2C1)CC[C@@H]1[C@@]2(C)C[C@@H](O)[C@H](O)C(C)(C)[C@@H]2CC[C@]13C`, the inhibition result in the data set on RAW264.7 [1], in the data set with RAW264.7 [2], in the data set with RAW264.7 [6], in the data set with RAW264.7 [7] and in the data set on RAW264.7 [9] was “Active” throughout. Also, the result in the data set with HEK293 [3], with HEK293 [4], in the data set on HEK293 [5], in the data set with HEK293 [8] and in the data set on HEK293 [11] was Active. The Activity entry in the data set on RAW264.7 [10] is given as “Non-toxic”; with RAW264.7 [12], “Toxic”.
`C[C@@H]1CC[C@]2(C(=O)O)CC[C@]3(C)C(=CC[C@@H]4[C@@]5(C)C[C@@H](O)[C@H](O)[C@@](C)(CO)[C@@H]5CC[C@]43C)[C@@H]2[C@]1(C)O`: the inhibition result with RAW264.7 [1], in the data set on RAW264.7 [2], in the data set on RAW264.7 [6], in the data set on RAW264.7 [7] and in the data set on RAW264.7 [9] was “Active” in each case. Also, the outcome in the data set with HEK293 [3], in the data set with HEK293 [4], in the data set on HEK293 [5], in the data set on HEK293 [8] and in the data set on HEK293 [11] was Active. Also, the results for the Activity result in the data set with RAW264.7 [10] and with RAW264.7 [12] were “Non-toxic” and “Toxic”, respectively.
`C[C@]12CCC(=O)C=C1CC[C@@H]1[C@@H]2[C@@H](O)C[C@@]2(C)[C@H]1CC[C@]2(O)C(=O)CO`: the inhibition entry in the data set with RAW264.7 [1], in the data set on RAW264.7 [2], with RAW264.7 [6], in the data set on RAW264.7 [7] and in the data set on RAW264.7 [9] was “Active” throughout.
Take `CC1(C)CC[C@]2(C(=O)O)CC[C@]3(C)C(=CC[C@@H]4[C@@]5(C)C[C@@H](O)[C@@H](O)[C@@](C)(CO)[C@@H]5CC[C@]43C)[C@@H]2C1`: the inhibition result with RAW264.7 [1], with RAW264.7 [2], with RAW264.7 [6], in the data set on RAW264.7 [7] and with RAW264.7 [9] was “Active” throughout. In addition, the outcome with HEK293 [3], with HEK293 [4], in the data set on HEK293 [5], in the data set on HEK293 [8] and in the data set with HEK293 [11] was Active. Moreover, the Activity result with RAW264.7 [10] is recorded as “Non-toxic”; in the data set on RAW264.7 [12], “Toxic”.
